{
  "source": "paper PMC11247636",
  "about": "(ACS Medicinal Chemistry Letters, 2024)",
  "key": {"[1]": {"experiment": "L-cystine crystallization inhibition assay", "settings": "from EC50 values", "outline": "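Supersaturated L-cystine (2.9 mM in Millipore water) was incubated with varying test compound concentrations for 72 h at room temperature, then centrifuged. L-cystine remaining in the supernatant was measured. EC50 came from dose–response curves, and relative potency was expressed as a ratio of EC50 values against reference inhibitors.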"}, "[2]": {"experiment": "Oral bioavailability and pharmacokinetics in Slc3a1-knockout mice", "format": "in vivo", "settings": "male, mouse, plasma, 150 umol/kg", "outline": "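Male Slc3a1-knockout mice (4 per route) received a single oral gavage of 150 μmol/kg in normal saline (100 μL) or a tail-vein iv dose of 30 μmol/kg. About 60 μL saphenous blood was drawn pre-dose and at 5, 15, 30 min and 1, 4, 8, 24 h. Plasma was stored at −80 °C. Parent and mixed-disulfide metabolite were quantified by LC-MS/MS against synthetic metabolite standard. F was derived from oral versus iv exposure.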"}, "[3]": {"tested_on": "L-cystine stone formation in Slc3a1-knockout mouse model of cystinuria", "experiment": "In vivo efficacy in Slc3a1-knockout mouse model of cystinuria", "set-up": "species or system Slc3a1-knockout male mice", "settings": "150 μmol/kg by gavage daily for 8 weeks"}},
  "data": [
    {"smiles": "N[C@@H](CSSC[C@H](N)C(=O)N1CCC2(CCCN2)CC1)C(=O)N1CCC2(CCCN2)CC1", "note": "[compound 3, 8-L-cystinyl bis(1,8-diazaspiro[4.5]decane)]", "values": [
      {"measurement": "Fold more potent than CDME in inhibiting L-cystine crystallization", "setting": "[1]", "value": "about 120 ×"},
      {"measurement": "Fold more potent than LH708 in inhibiting L-cystine crystallization", "setting": "[1]", "value": "about 2 ×"},
      {"measurement": "Fold more potent than CDME in inhibiting L-cystine crystallization", "setting": "[1]; listed as LH1753", "value": 120, "unit": "×"},
      {"measurement": "Fold more potent than LH708 in inhibiting L-cystine crystallization", "setting": "[1]; listed as LH1753", "value": 2, "unit": "×"},
      {"measurement": "CL/F", "setting": "[2]", "value": 133, "unit": "mL/min/kg"},
      {"measurement": "Vd/F", "setting": "[2]", "value": 7, "unit": "L/kg"},
      {"measurement": "Effect on growth", "setting": "[3]", "value": "no adverse effect on growth"},
      {"measurement": "Mice with stones in treated group", "setting": "[3]; water group 28 of 51", "value": "1 out of 25"}
    ]}
  ]
}
